According to ChEMBL document CHEMBL4732208, “Discovery of novel N-alkylcytidines as promising antimicrobial agents” (Eur J Med Chem, 2021):
Values after ≈ are worked out from the molar mass of the structure shown. Active and inactive are the calls of the source. No cut-off for these calls is given here.

What was measured:
Aspergillus versicolor [1] = assay: Antifungal activity against Aspergillus versicolor SRX7729182 STG-25G assessed as reduction in fungal growth at 0.1 to 3.5 mM measured for 24 days by drop dilution assay relative to control; type: functional; conditions: dose 0.1-3.5 mM, time 24.0 day
How it was run: (§1)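 Drop-dilution method. Suspension plated on CDA with or without compound (screening range 0.1–3.5 mM); 5-fluorocytosine positive control. Incubated at 26 °C. Inhibition % = (Dc−Dt)/Dc × 100 from colony diameters; triplicate, repeated at least twice.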

Alternaria chartarum = assay: Antifungal activity against Ulocladium chartarum SRX7729176 STG-36 assessed as reduction in fungal growth at 0.1 to 3.5 mM measured for 24 days by drop dilution assay relative to control; type: functional; conditions: dose 0.1-3.5 mM, time 24.0 day; how it was run: as §1
Microascus paisii = assay: Antifungal activity against Microascus-paisii SRX7729192 STG-103 assessed as reduction in fungal growth at 0.1 to 3.5 mM measured for 24 days by drop dilution assay relative to control; type: functional; conditions: dose 0.1-3.5 mM, time 24.0 day; how it was run: as §1
[2] = tested on: Cladosporium parahalotolerans; assay: Antifungal activity against Cladosporium-parahalotolerans SRX7729188 STG-93B assessed as reduction in fungal growth at 0.1 to 3.5 mM measured for 24 days by drop dilution assay relative to control; type: functional; conditions: dose 0.1-3.5 mM, time 24.0 day; how it was run: as §1
Aspergillus creber = assay: Antifungal activity against Aspergillus-creber SRX7729180 STG-57 assessed as reduction in fungal growth at 0.1 to 3.5 mM measured for 24 days by drop dilution assay relative to control; type: functional; conditions: dose 0.1-3.5 mM, time 24.0 day; how it was run: as §1
Aspergillus amoenus = assay: Antifungal activity against Aspergillus-amoenus SRX7729194 STG-106 assessed as reduction in fungal growth at 0.1 to 3.5 mM measured for 24 days by drop dilution assay relative to control; type: functional; conditions: dose 0.1-3.5 mM, time 24.0 day; how it was run: as §1
Aspergillus versicolor [3] = assay: Antifungal activity against Aspergillus versicolor SRX7729174 STG-25G assessed as reduction in fungal growth at 0.1 to 3.5 mM measured for 24 days by drop dilution assay relative to control; type: functional; conditions: dose 0.1-3.5 mM, time 24.0 day; how it was run: as §1
[4] = tested on: Cladosporium halotolerans; assay: Antifungal activity against Cladosporium-halotolerans SRX7729178 STG-52B assessed as reduction in fungal growth at 0.1 to 3.5 mM measured for 24 days by drop dilution assay relative to control; type: functional; conditions: dose 0.1-3.5 mM, time 24.0 day; how it was run: as §1
[5] = tested on: Simplicillium lamellicola; assay: Antifungal activity against Simplicilium-lamellicola SRX772919 STG-96 assessed as reduction in fungal growth at 0.1 to 3.5 mM measured for 24 days by drop dilution assay relative to control; type: functional; conditions: dose 0.1-3.5 mM, time 24.0 day; how it was run: as §1
Aspergillus = assay: Antifungal activity against Aspergillus SRX7729186 STG-93W assessed as reduction in fungal growth at 0.1 to 3.5 mM measured for 24 days by drop dilution assay relative to control; type: functional; conditions: dose 0.1-3.5 mM, time 24.0 day; how it was run: as §1
[6] = Cytotoxicity against human A549 cells by MTT assay; type: cell-based
How it was run: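 Adherent A549 cells passaged in DMEM with 10% fetal calf serum and 2 mM glutamine, at 37 °C, 5% CO2, 90% humidity. MTT test. CC50 is the concentration that inhibits culture growth by 50%.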

Bacillus subtilis = assay: Antibacterial activity against Bacillus subtilis ATCC 6633; type: functional
How it was run: (§2)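 Strains grown in modified Gause's nutrient medium N 2, inoculum 10⁶ cells/ml. Test compound dissolved in 50% aqueous methanol, added at ten volume percent of the medium. Growth controls: medium without additions, medium with solvent mixture, and clinical antibiotics (amikacin, ciprofloxacin, isoniazid, rifampicin, oxacillin, vancomycin).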

[7] = tested on: Mycolicibacterium smegmatis; assay: Antibacterial activity against Mycobacterium smegmatis VKPM Ac-1339; type: functional; how it was run: as §2
[8] = tested on: Leuconostoc mesenteroides; assay: Antibacterial activity against Leuconostoc mesenteroides VKPM B-4177; type: functional; how it was run: as §2
[9] = tested on: Mycolicibacterium smegmatis; assay: Antibacterial activity against Mycobacterium smegmatis mc2155; type: functional
How it was run: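 Strains were grown in modified Gause's nutrient medium N 2 at 10⁶ cells/ml. The compound was dissolved in 50% aqueous methanol and added at 10 volume percent of the medium. Controls were untreated cultures, medium with the solvent mixture, and clinical antibiotics.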

Staphylococcus aureus [10] = assay: Antibacterial activity against Staphylococcus aureus INA 00761; type: functional; how it was run: as §2
Micrococcus luteus = assay: Antibacterial activity against Micrococcus luteus NCTC 8340; type: functional; how it was run: as §2
Staphylococcus aureus [11] = assay: Antibacterial activity against Staphylococcus aureus FDA 209 P; type: functional; how it was run: as §2
[12] = Chemical stability of compound in pH 2.2 at 5 mg measured after 7 days by TLC analysis; type: physicochemical; conditions: pH 2.2, 168 h, time 7 day
How it was run: (§3)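 Compound incubated at 37 °C in 0.2 M glycine/HCl (pH 2.2), 0.1 M potassium phosphate (pH 7.5) or 0.2 M glycine/NaOH (pH 9.0). Followed for 24 h and up to over a week.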

[13] = Chemical stability of compound in pH 7.5 at 5 mg measured after 7 days by TLC analysis; type: physicochemical; conditions: pH 7.5, 168 h, time 7 day; how it was run: as §3
[14] = Chemical stability of compound in pH 9 at 5 mg measured after 24 hrs by TLC analysis; type: physicochemical; conditions: pH 9, 24 h; how it was run: as §3
[15] = Metabolic stability in human serum assessed as half life at 100 mM measured for 24 hrs by HPLC/TLC analysis; type: ADME, cell-free
[16] = Aqueous solubility of compound; type: physicochemical; conditions: buffer

Question: For `Nc1nc(=O)[nH]cc1F`, which inhibition (Aspergillus versicolor [1]) is on record?
Answer: Active

Question: And the inhibition (Alternaria chartarum)?
Answer: Active

Question: What about the inhibition (Microascus paisii) of the same compound?
Answer: Active

Question: And the inhibition [2]?
Answer: Active

Question: What about the inhibition (Aspergillus creber) of the same compound?
Answer: Active

Question: What about the inhibition (Aspergillus amoenus) of the same compound?
Answer: Active

Question: And the inhibition (Aspergillus versicolor [3])?
Answer: Active

Question: What about the inhibition [4] of the same compound?
Answer: Active

Question: And the inhibition [5]?
Answer: Active

Question: And the inhibition (Aspergillus)?
Answer: Active

Question: With `COCCOCCOCCNc1nc(=O)n([C@H]2C[C@H](O)[C@@H](CO)O2)cc1C` as the compound, how does the CC50 [6] read?
Answer: 90 µM

Question: What about the MIC (Bacillus subtilis) of the same compound?
Answer: > 200 µM

Question: What about the MIC [7] of the same compound?
Answer: > 200 µM

Question: And the MIC [8]?
Answer: > 200 µM

Question: What about the MIC [9] of the same compound?
Answer: > 200 µM

Question: What about the MIC (Staphylococcus aureus [10]) of the same compound?
Answer: > 200 µM

Question: What about the MIC (Micrococcus luteus) of the same compound?
Answer: > 200 µM

Question: And the MIC (Staphylococcus aureus [11])?
Answer: > 200 µM

Question: With `CO[C@H]1/C=C/O[C@@]2(C)Oc3c(C)c(O)c4c(O)c(c(/C=N/N5CCN(C)CC5)c(O)c4c3C2=O)NC(=O)/C(C)=C\C=C\[C@H](C)[C@H](O)[C@@H](C)[C@@H](O)[C@@H](C)[C@H](OC(C)=O)[C@@H]1C` [RIFAMPIN] as the compound, how does the MIC [7] read?
Answer: 10 µM (≈ 8.23 µg/mL)

Question: What about the MIC [9] of the same compound?
Answer: 5 µM (≈ 4.11 µg/mL)

Question: What does the source list for `NNC(=O)c1ccncc1` [ISONIAZID]?
Answer: MIC [7]: 2 µM (≈ 0.274 µg/mL); MIC [9]: 29 µM (≈ 3.98 µg/mL)

Question: Which CC50 [6] does the source give for `CCCCCCCCCCNc1nc(=O)n([C@H]2C[C@H](OC(=O)OCCOCCOCCO)[C@@H](CO)O2)cc1C` here?
Answer: 90 µM

Question: And the Stabilty [12]?
Answer: Stable

Question: What about the inhibition (Aspergillus versicolor [1]) of the same compound?
Answer: inactive

Question: And the inhibition (Alternaria chartarum)?
Answer: inactive

Question: And the MIC (Bacillus subtilis)?
Answer: 90 µM (≈ 50.2 µg/mL)

Question: And the Stabilty [13]?
Answer: Stable

Question: What about the inhibition [2] of the same compound?
Answer: inactive

Question: What about the MIC [7] of the same compound?
Answer: 54 µM (≈ 30.1 µg/mL)

Question: And the inhibition (Aspergillus creber)?
Answer: inactive

Question: What about the Stabilty [14] of the same compound?
Answer: Stable

Question: And the MIC [8]?
Answer: 90 µM (≈ 50.2 µg/mL)

Question: And the inhibition (Aspergillus amoenus)?
Answer: inactive

Question: What about the inhibition (Aspergillus versicolor [3]) of the same compound?
Answer: inactive

Question: And the MIC [9]?
Answer: 54 µM (≈ 30.1 µg/mL)

Question: And the MIC (Staphylococcus aureus [10])?
Answer: 54 µM (≈ 30.1 µg/mL)

Question: What about the inhibition [4] of the same compound?
Answer: inactive

Question: What about the half-life [15] of the same compound?
Answer: ≥ 24 h

Question: What about the solubility [16] of the same compound?
Answer: Soluble

Question: What about the MIC (Micrococcus luteus) of the same compound?
Answer: > 45 µM

Question: And the inhibition (Aspergillus)?
Answer: inactive

Question: And the MIC (Staphylococcus aureus [11])?
Answer: 54 µM (≈ 30.1 µg/mL)

Question: What does the source list for `CCCCCCCCCCNc1ccn([C@@H]2O[C@H](CO)[C@@H](O)[C@H]2O)c(=O)n1`?
Answer: CC50 [6]: 90 µM; MIC (Bacillus subtilis): > 200 µM; MIC [7]: > 200 µM; MIC [8]: > 200 µM; MIC [9]: > 200 µM; MIC (Staphylococcus aureus [10]): > 200 µM; MIC (Micrococcus luteus): > 200 µM; MIC (Staphylococcus aureus [11]): > 200 µM

Question: Which results are given for `Cc1cn([C@H]2C[C@H](O)[C@@H](CO)O2)c(=O)nc1NCCc1ccccc1`?
Answer: CC50 [6]: 90 µM; MIC (Bacillus subtilis): > 200 µM; MIC [7]: > 200 µM; MIC [8]: > 200 µM; MIC [9]: > 200 µM; MIC (Staphylococcus aureus [10]): > 200 µM; MIC (Micrococcus luteus): > 200 µM; MIC (Staphylococcus aureus [11]): > 200 µM

Question: With `CCCCCCCCNc1nc(=O)n([C@H]2C[C@H](O)[C@@H](CO)O2)cc1C` as the compound, how does the CC50 [6] read?
Answer: 90 µM

Question: And the inhibition (Aspergillus versicolor [1])?
Answer: Active

Question: And the inhibition (Alternaria chartarum)?
Answer: Active

Question: What about the MIC (Bacillus subtilis) of the same compound?
Answer: > 200 µM

Question: What about the inhibition (Microascus paisii) of the same compound?
Answer: Active

Question: And the inhibition [2]?
Answer: Active

Question: And the MIC [7]?
Answer: > 200 µM

Question: And the inhibition (Aspergillus creber)?
Answer: Active

Question: And the MIC [8]?
Answer: > 200 µM

Question: And the inhibition (Aspergillus amoenus)?
Answer: Active

Question: What about the inhibition (Aspergillus versicolor [3]) of the same compound?
Answer: Active

Question: And the MIC [9]?
Answer: > 200 µM

Question: What about the MIC (Staphylococcus aureus [10]) of the same compound?
Answer: > 200 µM

Question: What about the inhibition [4] of the same compound?
Answer: Active

Question: And the inhibition [5]?
Answer: Active

Question: And the MIC (Micrococcus luteus)?
Answer: > 200 µM

Question: And the inhibition (Aspergillus)?
Answer: Active

Question: What about the MIC (Staphylococcus aureus [11]) of the same compound?
Answer: > 200 µM

Question: With `CCCCCCCCNc1ccn([C@H]2C[C@H](O)[C@@H](CO)O2)c(=O)n1` as the compound, how does the CC50 [6] read?
Answer: 90 µM

Question: What about the MIC (Bacillus subtilis) of the same compound?
Answer: > 200 µM

Question: What about the MIC [7] of the same compound?
Answer: > 200 µM

Question: And the MIC [8]?
Answer: > 200 µM

Question: What about the MIC [9] of the same compound?
Answer: > 200 µM

Question: And the MIC (Staphylococcus aureus [10])?
Answer: > 200 µM

Question: And the MIC (Micrococcus luteus)?
Answer: > 200 µM

Question: And the MIC (Staphylococcus aureus [11])?
Answer: > 200 µM

Question: For `O=c1nc(NCCCCc2ccccc2)ccn1[C@H]1C[C@H](O)[C@@H](CO)O1`, which CC50 [6] is on record?
Answer: 90 µM

Question: And the MIC (Bacillus subtilis)?
Answer: > 200 µM

Question: And the MIC [7]?
Answer: > 200 µM

Question: And the MIC [8]?
Answer: > 200 µM

Question: And the MIC [9]?
Answer: > 200 µM

Question: What about the MIC (Staphylococcus aureus [10]) of the same compound?
Answer: > 200 µM

Question: What about the MIC (Micrococcus luteus) of the same compound?
Answer: > 200 µM

Question: And the MIC (Staphylococcus aureus [11])?
Answer: > 200 µM
